The record followed here is ChEMBL document CHEMBL3853361 (ACS Med Chem Lett, 2016).

Calls of active or inactive are those of the source. The calls are words filed in the database; no cut-off is given here.

Data set [1] in a line: Drug level in human SK-MEL-28 cells treated with dabrafenib at 100 uM followed by UV-light irradiation by DAPI-staining based fluorescence microscopic analysis. The format is ADME, cell-based. Conditions: sk-mel-28, 100 µM. In outline:
(§1)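 Fluorescence microscopy of SKMEL28 cells seeded in wells. Cells incubated with parent drug, then exposed to rising doses of 365 nm UV; green autofluorescence of the photoproduct imaged at 10× per well. Nuclei counterstained with 1 µg/mL DAPI. Controls: cells without compound given the highest UV dose.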

Data set [2] is described as follows: Photostability of the compound in DMSO assessed as photolysis at 200 uM measured after irradiation of 1130 W/m2 UV-light for 15 mins by HPLC analysis. In kind it is physicochemical. To be noted: 0.25 h.
Data set [3] in a line: Drug level in DPBS treated with dabrafenib at 200 uM measured after irradiation of 1130 W/m2 UV-light for 15 mins by HPLC analysis. In kind it is physicochemical. Conditions: 0.25 h.
The nature of data set [4]: Antiproliferative activity against human SK-MEL-28 cells harboring BRAF V600E mutant assessed as concentration required for total growth inhibition measured after 48 hrs resazurin assay. In kind it is functional. To be noted: SK-MEL-28, 48 h. Put shortly:
(§2)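 SKMEL28 melanoma cells (BRAF V600E-dependent) exposed to a range of compound concentrations, no UV; growth measured after 48 h incubation. Dose–response curves give GI50, TGI (concentration giving total growth inhibition) and LC50; n = 4, error bars standard deviation.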

Data set [5] is described as follows: Drug level assessed as compound formation in DMSO using 200 uM dabrafenib measured after daylight exposure for 1 day by HPLC analysis. Conditions: 24 h. The format is physicochemical.
Data set [6] can be described thus: Drug uptake in nucleus of human SK-MEL-28 cells at 100 uM by DAPI-staining based fluorescence microscopic analysis. To be noted: sk-mel-28, 100 µM. The format is ADME, cell-based. In outline: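 SKMEL28 cells incubated with compound at 100 µM and imaged for green autofluorescence by fluorescence microscopy at 60×. Nuclei counterstained with 1 µg/mL DAPI.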
Data set [7] concerns the target Serine/threonine-protein kinase B-raf (Homo sapiens, UniProt P15056, V600E). Briefly: Inhibition of recombinant human N-terminal GST-6His tagged BRAF V600E mutant (417 to 766 residues) expressed in baculovirus infected Sf9 cells preincubated with substrate followed by protein and ATP addition measured after 60 mins by scintillation counter method.
Data set [8] is described as follows: Drug level in DMEM treated with dabrafenib at 200 uM measured after irradiation of 1130 W/m2 UV-light for 15 mins by HPLC analysis. Conditions: 0.25 h. In kind it is physicochemical. In outline:
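Parent drug dissolved in DMEM cell culture medium, irradiated at 1130 W/m2, then analysed by HPLC. Peak areas converted to concentrations with calibration curves (n = 4).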

A short description of data set [9]: Drug level in DMEM treated with dabrafenib at 200 uM measured after irradiation of 226 W/m2 UV-light for 5 mins by HPLC analysis. The format is physicochemical.
Data set [10] has as its system SK-MEL-28. As to the kind of experiment: Cytotoxicity against human SK-MEL-28 cells harboring BRAF V600E mutant at >30000 nM measured after 48 hrs by resazurin assay.
The subject of data set [11] is SK-MEL-28. Briefly: Growth inhibition of human SK-MEL-28 cells harboring BRAF V600E mutant preincubated for 1 hr followed by irradiation of 1.13 kW/m2 UV-light for 5 mins measured after 48 hrs resazurin assay. The format is functional, cell-based. In outline:
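SKMEL28 cells incubated 1 h with compound, then irradiated at 365 nm (1.13 kW/m2) for 5 min; growth measured 48 h after compound addition. GI50, TGI and LC50 taken from dose–response curves; n = 4, standard deviation shown.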

The test system of data set [12] is SK-MEL-28. Briefly: Cytostatic activity in human SK-MEL-28 cells harboring BRAF V600E mutant at 10 and 30000 nM measured after 48 hrs resazurin assay. In general terms: Resazurin is reduced to fluorescent resorufin, in cell work by metabolically active cells.
Data set [13] is described as follows: Drug level assessed as compound formation in DMEM using 200 uM dabrafenib measured after daylight exposure for 1 day by HPLC analysis. The format is physicochemical. Conditions: 24 h.
The test system of data set [14] is SK-MEL-28. Briefly: Growth inhibition of human SK-MEL-28 cells harboring BRAF V600E mutant measured after 48 hrs resazurin assay. In kind it is functional, cell-based. In outline: as §2
Data set [15] has as its system SK-MEL-28. Briefly: Cytostatic activity in human SK-MEL-28 cells harboring BRAF V600E mutant at 1 and 30 uM measured after 48 hrs resazurin assay. The format is functional, cell-based.
Data set [16] can be described thus: Half life of the compound in DMSO at 200 uM measured after irradiation of 226 W/m2 UV-light for 5 mins by HPLC analysis. In kind it is physicochemical. To be noted: DMSO solution under UV irradiation.
Data set [17] in a line: Half life of the compound in DMSO at 200 uM measured after irradiation of 1130 W/m2 W/m2 UV-light for 5 mins by HPLC analysis. The format is physicochemical. Conditions: DMSO solution under UV irradiation.
Data set [18] can be described thus: Stability of the compound in DMEM assessed as thermal decomposition at 200 uM incubated in dark for 1 day by HPLC analysis. The format is physicochemical. To be noted: 24 h.
A short description of data set [19]: Drug metabolism in human SK-MEL-28 cells assessed as photo-induced N-(5-amino-2-tert-butyl)-11-fluorbenzol[f]thiazol-[4,5-h]-quinazolin-10-yl)-2,6-difluorbenzolsulfonamide formation at 100 uM followed by UV-light irradiation by DAPI-staining based fluorescence microscopic analysis. The format is ADME, cell-based. To be noted: sk-mel-28, 100 µM. Put shortly: as §1

Data set [20] in a line: Photostability of the compound in DMSO at 200 uM measured after irradiation of 226 W/m2 UV-light for 5 mins by HPLC analysis. The format is physicochemical.
Data set [21] can be described thus: Half life of the compound in DPBS at 200 uM measured after irradiation of 1130 W/m2 UV-light for 15 mins by HPLC analysis. In kind it is physicochemical. To be noted: DPBS solution under UV irradiation.
Data set [22] in a line: Half life of the compound in DMSO at 200 uM measured after irradiation of 1130 W/m2 UV-light for 15 mins by HPLC analysis. In kind it is physicochemical. Conditions: DMSO solution under UV irradiation.
Data set [23] is described as follows: Stability of the compound in DMSO assessed as thermal decomposition at 200 uM incubated in dark for 1 day by HPLC analysis. In kind it is physicochemical. To be noted: 24 h.
The nature of data set [24]: Photostability of the compound in DMEM at 200 and 1100 uM measured after daylight exposure for 1 day by HPLC analysis. The format is physicochemical. To be noted: 24 h.
Data set [25] can be described thus: Photostability of the compound in DMSO at 200 uM measured after daylight exposure for 1 day by HPLC analysis. In kind it is physicochemical. To be noted: 24 h.

Broadly, the TGI is the concentration giving total growth inhibition. A word on the IC50: it is the point on the concentration scale where inhibition reaches its midpoint. A word on the half-life: it is the time in which the quantity being followed falls by half. A high value points to slow decline.

Serine/threonine-protein kinase B-raf, sequence (P15056 2-766 V600E limits assumed): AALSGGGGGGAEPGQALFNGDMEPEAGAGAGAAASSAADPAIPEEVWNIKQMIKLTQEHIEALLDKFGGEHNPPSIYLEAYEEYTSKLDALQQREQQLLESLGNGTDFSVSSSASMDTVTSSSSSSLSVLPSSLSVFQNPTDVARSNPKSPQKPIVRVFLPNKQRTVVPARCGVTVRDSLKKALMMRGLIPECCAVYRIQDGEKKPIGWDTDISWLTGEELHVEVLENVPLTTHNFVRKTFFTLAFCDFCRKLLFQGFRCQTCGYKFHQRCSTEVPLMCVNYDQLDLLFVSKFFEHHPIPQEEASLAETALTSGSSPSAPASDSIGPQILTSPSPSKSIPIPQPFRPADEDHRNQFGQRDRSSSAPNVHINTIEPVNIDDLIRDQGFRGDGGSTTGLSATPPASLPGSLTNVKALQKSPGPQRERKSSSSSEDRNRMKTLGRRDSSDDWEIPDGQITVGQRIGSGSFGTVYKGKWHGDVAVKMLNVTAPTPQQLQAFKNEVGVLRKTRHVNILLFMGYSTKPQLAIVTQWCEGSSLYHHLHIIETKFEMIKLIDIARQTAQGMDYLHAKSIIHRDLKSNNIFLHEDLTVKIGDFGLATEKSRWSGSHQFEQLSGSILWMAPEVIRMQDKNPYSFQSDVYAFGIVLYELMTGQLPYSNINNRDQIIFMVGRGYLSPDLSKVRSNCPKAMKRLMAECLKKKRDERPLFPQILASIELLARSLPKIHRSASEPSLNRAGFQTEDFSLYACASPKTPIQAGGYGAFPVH

With `CC(C)(C)c1nc2c(s1)c1nc(N)ncc1c1ccc(NS(=O)(=O)c3c(F)cccc3F)c(F)c12`, the Drug metabolism result in [1], in data set [3], in [5], in data set [8], in data set [9] and in data set [13] was “Metabolite_Detected” each time. Moreover, the Stability result in data set [2] is “Unstable”. The total growth inhibition concentration (TGI) in data set [4] is 8.9 µM. Moreover, the Drug uptake result in data set [6] is reported as “Active”. Moreover, the IC50 in data set [7] turned out to be 0.28 µM. Moreover, the result with SK-MEL-28 [10] and with SK-MEL-28 [12] was Active. In the data set on SK-MEL-28 [11], the “growth inhibition (GI)” value was “Active”.
For `CC(C)(C)c1nc(-c2cccc(NS(=O)(=O)c3c(F)cccc3F)c2F)c(-c2ccnc(N)n2)s1` [DABRAFENIB], the “growth inhibition (GI)” value in the data set with SK-MEL-28 [14] and with SK-MEL-28 [11] was “Active” throughout. In addition, in the data set with SK-MEL-28 [15], the outcome was Active. Moreover, the half-life at 200 µM in data set [16] is 65 s; in data set [17] it was 19.5 s; in [21], 145 s; in data set [22], 19.5 s. In addition, the Stability entry was “Stable” in data set [18]; “Unstable” in [20]; “Stable” in data set [23]; “Unstable” in [24]; “Unstable” in [25]. In data set [19], the Drug metabolism result is recorded as “Metabolite_Detected”.
Turning to `CCCS(=O)(=O)Nc1ccc(F)c(C(=O)c2c[nH]c3ncc(-c4ccc(Cl)cc4)cc23)c1F` [VEMURAFENIB], the TGI in data set [4] is 2 µM. Moreover, the “growth inhibition (GI)” value in the data set with SK-MEL-28 [11] is “Active”.
